Source: PubChem BioAssay
TAAR1 agonist: agonists of human TAAR1 | Q96RJ0 | CHO RD-HGA16 TAAR1, Fluo-8 calcium fluorescence; vehicle wells 0%, saturating PEA agonist 100% | activation, % at 3 µM | 360,000 compounds, 0.99% hits | AID 624467;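 active = activation above the mean activation of all test compounds in the run plus 3 SD, cut at about 38% in these data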
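Test system: RD-HGA16 (CHO) cells co-expressing Gα16 and hTAAR1 / Benchmarks: DMSO vehicle as 0%, PEA at EC100 as 100% / Repeats: no replicates (n 1) / Measure: % activation from peak over basal fluorescence ratio, DMSO-to-PEA scaled / Timing: 17-24 h plating, Fluo-8 75 min 37 °C, 30 min RT / Technique: kinetic Fluo-8 calcium fluorescence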
CHRM1 PAM: human CHRM1 positive allosteric modulation; P11229; AID 588819; activation, % at 3 µM; 360,000 compounds, 0.088% hits; CHO-K1 hM1, Fluo-8 calcium fluorescence, ACh EC20; 0% = ACh EC20, 100% = maximal ACh; in the data active = activation above about 19%, passing the limit was not always enough
Target sequence (P11229 whole entry, looked up): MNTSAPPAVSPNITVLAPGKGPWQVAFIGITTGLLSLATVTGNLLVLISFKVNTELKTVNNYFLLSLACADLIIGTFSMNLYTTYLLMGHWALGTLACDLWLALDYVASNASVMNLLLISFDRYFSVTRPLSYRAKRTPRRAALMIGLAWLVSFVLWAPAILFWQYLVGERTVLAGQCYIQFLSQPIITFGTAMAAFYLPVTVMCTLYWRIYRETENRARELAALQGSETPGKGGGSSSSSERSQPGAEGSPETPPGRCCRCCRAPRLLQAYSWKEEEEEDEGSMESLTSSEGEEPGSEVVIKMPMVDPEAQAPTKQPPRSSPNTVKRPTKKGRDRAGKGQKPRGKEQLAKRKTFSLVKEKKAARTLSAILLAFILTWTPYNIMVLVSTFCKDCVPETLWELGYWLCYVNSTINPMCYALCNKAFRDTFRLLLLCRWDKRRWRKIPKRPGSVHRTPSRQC
M1 ag: agonists of human M1 muscarinic receptor; P11229; AID 588814; CHO-K1 hM1, Fluo-8 calcium fluorescence, agonist mode; 0% DMSO, 100% acetylcholine EC100; 360,000 compounds, 0.33% hits; activation, % at 3 µM;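 active = activation above the run's mean compound activation plus 3 SD, cut at about 16% in these data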;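 also: peak over basal fluorescence ratio within a 140 s kinetic read after compound addition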
CHRM1 antagonist: antagonists of human M1 muscarinic receptor; 360,000 compounds, 1.3% hits; P11229; inhibition, % at 3 µM; CHO-K1 hM1, Fluo-8 calcium fluorescence, ACh EC80 antagonist;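 active = percent inhibition above its own plate's cutoff, namely the mean of that plate's compound wells plus 3 SD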;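 also: peak over basal fluorescence ratio during 140 s after agonist addition; 0% = ACh EC80 plus DMSO and 100% = DMSO alone without agonist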
HTR2A ag: mouse HTR2A agonism via beta-arrestin recruitment. CHO-K1 mHTR2A beta-arrestin complementation, luminescence; percent of 30 µM serotonin response. AID 624169. P35363. activation, % at 7.6 µM. 360,000 compounds, 0.66% hits;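 active = activation above a run cutoff, the mean activation of all tested compounds plus 3 SD, cut at about 14% in these data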;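 also: 0% = plate median of compound wells and 100% = 30 µM serotonin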
TAAR1 antag: antagonists of human TAAR1. Q96RJ0. CHO RD-HGA16 TAAR1, Fluo-8 calcium fluorescence, antagonist. inhibition, % at 3 µM. 360,000 compounds, 1.5% hits;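 active = inhibition above a per-plate cutoff, the mean inhibition of test compounds on that plate plus 3 SD, cut at about 49% in these data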;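 also: 0% = DMSO plus EC80 beta-PEA response and 100% = DMSO alone without agonist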
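System: RD-HGA16 CHO cells with stable hTAAR1 and Gα16 | Probe or stimulus: EC80 β-phenethylamine stimulus | Dosing: 3 µM, single point | Times: Dye loading 75 min at 37 °C, then 30 min room temperature | Measured by: Fluo-8 calcium-sensitive fluorescence | Read-out basis: % inhibition of agonist calcium response | Replicates: n of 1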
* hit, by the source's call; . = no result given. Hits are enriched below; roughly 3.9% of the tested compounds scored in any of these assays.

SMILES	TAAR1 agonist	CHRM1 PAM	M1 ag	CHRM1 antagonist	HTR2A ag	TAAR1 antag
COc1cc(/C=C2/C(=O)NN(c3cccc(Cl)c3)C2=O)cc(OC)c1O	18	11	7	-12	0	8
CC(C)C[C@H]1CNC(=O)C(=O)N1CC1CCN(CC2CCC(C)CC2)CC1 (stereo partly specified)	0	-19	-11	39*	-1	-13
Cc1ccc(Cn2c(O)c(N=O)c3ccccc32)cc1	3	9	20*	-5	-5	-6
O=C(c1cc(-c2ccccc2)nc2ccccc12)N1CCN(c2ccccn2)CC1	19	1	1	10	0	43
O=C(OCCN1CCCCC1)c1ccccc1Br	2	-18	-7	25	-9	2
C[C@H](NC(=O)[C@@H]1CSC2c3ccccc3C(=O)N21)C(=O)NC1CCCC1 (stereo partly specified)	2	-10	0	27*	3	-28
CN1C(=O)Cc2cc(S(=O)(=O)N3CCN(c4ccc(Cl)cc4)CC3)ccc21	-1	7	-2	-14	15*	-56
COc1ccc(C(=O)NC(=S)Nc2ccc(CN3CCCCC3)cc2)cc1Cl	1	-22	-7	29*	-3	-20
Cc1ccc2c(c1)CC(C)N2S(=O)(=O)c1nnc(NC(=O)CC(C)C)s1 (stereo unspecified)	0	1	-2	0	-5	-30
CCOC(=O)NN1C(=O)c2ccccc2NC1c1ccc(N(C)C)cc1 (stereo unspecified)	6	6	17*	-7	4	-11
Cc1ccc(NC(=O)COC(=O)c2cccc(C)c2[N+](=O)[O-])cc1S(=O)(=O)N1CCCCC1	6	-12	-2	28*	-6	32
COc1ccc(CCNC(=O)C(=O)NCC2OCCN2S(=O)(=O)c2ccccc2)cc1OC (stereo unspecified)	3	6	-2	-12	-2	-17
Cc1ccsc1C(=O)OCC(=O)Nc1sccc1C(N)=O	42*	0	3	-2	-4	24
CN(C)CCC#CC(O)(c1ccccc1)c1ccccc1	2	-25	-8	65*	8	1
CCN(CC(=O)Nc1ccc(OC)cc1)C(=O)c1ccc2c(=O)n3c(nc2c1)CCC3	12	11	-3	-10	-4	-15
CC(C)CN1C(=S)SC(C)(C)C1n1oc(=O)n(-c2ccc(Cl)cc2)c1=O (stereo unspecified)	.	-30	-8	51*	0	.
CC(C)Cn1c(N)c(C(=O)COC(=O)c2cc(S(=O)(=O)N3CCOCC3)ccc2Br)c(=O)n(C)c1=O	21	1	-3	8	9	54*
N#Cc1cccc(C(=O)OCC(=O)c2ccc3c(c2)NC(=O)CO3)c1	9	8	-2	-9	-1	-15
CC(C)(C)C(=O)c1c(N)[nH]c(C(=O)c2ccccc2)c1-c1ccccc1Br	3	.	.	.	-1	-5
COc1ccc(Cl)cc1Cn1c(C)c(C(=O)NCc2ccc(F)cc2)sc1=O	5	-10	-8	-1	-3	6
CC12CCC3c4ccc(OCC(=O)O)cc4CCC3C1CCC2=O (stereo unspecified)	1	5	-1	-13	10	10
COc1ccc(NC(=O)C(c2ccc(C#N)cc2)n2c(=O)c(-c3cc4ccccc4[nH]3)nc3ccccc32)cc1 (stereo unspecified)	2	.	.	.	3	-13
COc1ccc(C(C)NCCC(c2ccc(OC(C)C)cc2)c2ccccc2OC)cc1 (stereo unspecified)	44*	3	-4	-4	-1	8
CCN(CC)CC#CC(O)(c1ccccc1)c1ccccc1	16	-38	-16	99*	-3	-2
COc1ccc(NC(=O)COC(=O)Cc2c(F)cccc2Cl)cc1OC	5	-5	-1	7	1	17
COc1ccccc1C1=NOC(C)(c2nnc(Cc3ccccc3)o2)C1 (stereo unspecified)	10	5	-6	-4	0	-12
